Test results taken from ChEMBL document CHEMBL1121571, “Cytotoxic and antitumor properties of bleomycin and several of its metal complexes” (J Med Chem, 1980).

How the values were obtained:
Assay type in all cases: functional, organism-based
Mus musculus [1] = organism: Mus musculus; assay: Tested for the thymidine uptake against blenoxane at 40 nm of drug/mg of cell protein in mice
How it was run: (§1)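 Ehrlich ascites cells from a donor mouse, in fresh MEM at 5 × 10⁶ cells/mL, were exposed to drug for 60 min at 37 °C with gentle shaking. They were then washed once, resuspended in fresh MEM and given [³H]thymidine (final thymidine about 8.6 × 10⁻⁸ M) for 20 min. DNA synthesis was read as perchloric acid-precipitable label. Values are % of control ± SD over three trials.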

Mus musculus [2] = organism: Mus musculus; assay: Tested for the inhibition of DNA synthesis against blenoxane at 4 nm of drug/mg of cell protein in mice; design: scale not given: the % may be the effect or the level left
How it was run: (§2)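 Culture-adapted Ehrlich cells were incubated 60 min with […] (4 nmol/mg cell protein) in the presence of serum. [³H]dThd incorporation into DNA was measured at the end of the 60 min. Values are expressed relative to untreated control.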

Mus musculus [3] = organism: Mus musculus; assay: Tested for the inhibition of DNA synthesis against blenoxane at 40 nm of drug/mg of cell protein in mice; design: scale not given: the % may be the effect or the level left; how it was run: as §1
Mus musculus [4] = organism: Mus musculus; assay: Tested for the thymidine uptake against blenoxane at 80 nm of drug/mg of cell protein in mice; how it was run: as §1
Mus musculus [5] = organism: Mus musculus; assay: Tested for the inhibition of DNA synthesis against blenoxane at 10 nm of drug/mg of cell protein in mice; design: scale not given: the % may be the effect or the level left; how it was run: as §1
Mus musculus [6] = organism: Mus musculus; assay: Tested for the thymidine uptake against blenoxane at 4 nm of drug/mg of cell protein in mice
Mus musculus [7] = organism: Mus musculus; assay: Tested for the inhibition of DNA synthesis against blenoxane at 80 nm of drug/mg of cell protein in mice; design: scale not given: the % may be the effect or the level left; how it was run: as §1
Mus musculus [8] = organism: Mus musculus; assay: Tested for the thymidine uptake against blenoxane at 10 nm of drug/mg of cell protein in mice; how it was run: as §1
Mus musculus [9] = organism: Mus musculus; assay: Tested for the inhibition of DNA synthesis against cu-blenoxane at 10 nm of drug/mg of cell protein in mice; design: scale not given: the % may be the effect or the level left; how it was run: as §1
Mus musculus [10] = organism: Mus musculus; assay: Tested for the thymidine uptake against cu-blenoxane at 80 nm of drug/mg of cell protein in mice; how it was run: as §1
Mus musculus [11] = organism: Mus musculus; assay: Tested for the inhibition of DNA synthesis against cu-blenoxane at 4 nm of drug/mg of cell protein in mice; design: scale not given: the % may be the effect or the level left; how it was run: as §2
Mus musculus [12] = organism: Mus musculus; assay: Tested for the inhibition of DNA synthesis against cu-blenoxane at 80 nm of drug/mg of cell protein in mice; design: scale not given: the % may be the effect or the level left; how it was run: as §1
Mus musculus [13] = organism: Mus musculus; assay: Tested for the thymidine uptake against cu-blenoxane at 10 nm of drug/mg of cell protein in mice; how it was run: as §1
Mus musculus [14] = organism: Mus musculus; assay: Tested for the thymidine uptake against cu-blenoxane at 4 nm of drug/mg of cell protein in mice
Mus musculus [15] = organism: Mus musculus; assay: Tested for the inhibition of DNA synthesis against cu-blenoxane at 40 nm of drug/mg of cell protein in mice; design: scale not given: the % may be the effect or the level left; how it was run: as §1
Mus musculus [16] = organism: Mus musculus; assay: Tested for the thymidine uptake against cu-blenoxane at 40 nm of drug/mg of cell protein in mice; how it was run: as §1

Substance: BLEOMYCIN
- Control (Mus musculus [1]): 69.8%
- Control (Mus musculus [2]): 67.9%
- Control (Mus musculus [3]): 56.4%
- Control (Mus musculus [4]): 61.9%
- Control (Mus musculus [5]): 66.1%
- Control (Mus musculus [6]): 86%
- Control (Mus musculus [7]): 40.1%
- Control (Mus musculus [8]): 79.1%

Substance: cu-blenoxane
- Control (Mus musculus [9]): 61.5%
- Control (Mus musculus [10]): 68.4%
- Control (Mus musculus [11]): 86.8%
- Control (Mus musculus [12]): 51.3%
- Control (Mus musculus [13]): 83.5%
- Control (Mus musculus [14]): 94.9%
- Control (Mus musculus [15]): 55.3%
- Control (Mus musculus [16]): 71.2%
